Measured values reported in ChEMBL document CHEMBL1125337, “Synthesis and antibacterial activity of a series of basic amides of teicoplanin and deglucoteicoplanin with polyamines” (J Med Chem, 1992).
Converted amounts (≈) assume the structure as drawn.

How the values were obtained:
[1] = Association constant to Ac2-L-Lys-D-Ala-D-Ala determined at pH 9; Value ranges from (9.5E4-3.5E5)
Enterococcus faecalis = experiment: Minimum inhibitory concentration against Enterococcus faecalis ATCC 7080; type: functional
How it was run: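 Microbroth dilution MIC (µg/mL), final inoculum 10^4 cfu/mL, incubated 24 h at 37 °C in air.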

Streptococcus pyogenes [2] = experiment: Minimum inhibitory concentration against Streptococcus pyogenes L 49; type: functional
How it was run: (§1)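 MIC (µg/mL) by microbroth dilution in Todd-Hewitt broth, final inoculum 10^4 cfu/mL, incubated 24 h at 37 °C in air.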

Streptococcus pneumoniae = experiment: Minimum inhibitory concentration against Streptococcus pneumoniae L 44; type: functional; how it was run: as §1
Streptococcus pyogenes [3] = experiment: Efficacy of compound administered subcutaneously against Streptococcus pyogenes L 49 Septicemia in mouse; type: functional; details: sc
How it was run: (§2)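 Mice were infected intraperitoneally with about 10^5 Strep. pyogenes L 49 cells, about 100 times the 50% lethal dose. Groups of 5–8 mice were treated once right after challenge, by the route stated in the line. ED50 (mg/kg) was derived from percentage survival at each dose on day 7 (Spearman-Kärber).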

[4] = tested on: Staphylococcus epidermidis; experiment: Minimum inhibitory concentration against Staphylococcus epidermidis ATCC 12228; type: functional
How it was run: (§3)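 MIC (µg/mL) by microbroth dilution in Iso-Sensitest broth; final inoculum 10^4 cfu/mL; 24 h at 37 °C in air.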

Staphylococcus aureus = experiment: Minimum inhibitory concentration against Staphylococcus aureus L 165; type: functional; how it was run: as §3
Streptococcus pyogenes [5] = experiment: Efficacy of compound administered perorally against Streptococcus pyogenes L 49 Septicemia in mouse; type: functional; details: po; how it was run: as §2
[6] = tested on: Staphylococcus haemolyticus; experiment: Minimum inhibitory concentration against Staphylococcus haemolyticus L 602; type: functional; how it was run: as §3

Structure (SMILES)	Ka [1]	MIC (Enterococcus faecalis)	MIC (Streptococcus pyogenes [2])	MIC (Streptococcus pneumoniae)	ED50 (Streptococcus pyogenes [3])	MIC [4]	MIC (Staphylococcus aureus)	ED50 (Streptococcus pyogenes [5])	MIC [6]
CC(=O)N[C@@H]1[C@H](O[C@@H]2c3ccc(c(Cl)c3)Oc3cc4cc(c3O[C@@H]3O[C@@H](CO)[C@@H](O)[C@H](O)[C@@H]3NC(=O)CCCCCCC(C)C)Oc3ccc(cc3Cl)C[C@H]3NC(=O)[C@H](N)c5ccc(O)c(c5)Oc5cc(O)cc(c5)[C@H](NC3=O)C(=O)N[C@H]4C(=O)N[C@H]3C(=O)N[C@@H]2C(=O)N[C@H](C(=O)NCCCNCCCNCCCN)c2cc(O)cc(O[C@H]4O[C@H](CO)[C@@H](O)[C@@H](O)[C@@H]4O)c2-c2cc3ccc2O)O[C@@H](CO)[C@@H](O)[C@@H]1O	350000 M⁻¹	0.125 µg/mL (≈ 0.061 µM)	0.063 µg/mL (≈ 0.0307 µM)	0.125 µg/mL (≈ 0.061 µM)	0.06 mg/kg	0.063 µg/mL (≈ 0.0307 µM)	0.125 µg/mL (≈ 0.061 µM)	80 mg/kg	0.125 µg/mL (≈ 0.061 µM)
CC(=O)N[C@@H]1[C@H](O[C@@H]2c3ccc(c(Cl)c3)Oc3cc4cc(c3O[C@@H]3O[C@@H](CO)[C@@H](O)[C@H](O)[C@@H]3NC(=O)CCCCCCC(C)C)Oc3ccc(cc3Cl)C[C@H]3NC(=O)[C@H](N)c5ccc(O)c(c5)Oc5cc(O)cc(c5)[C@H](NC3=O)C(=O)N[C@H]4C(=O)N[C@H]3C(=O)N[C@@H]2C(=O)N[C@H](C(=O)N2CCCCN(CCCN(C)C)CCCC2)c2cc(O)cc(O[C@H]4O[C@H](CO)[C@@H](O)[C@@H](O)[C@@H]4O)c2-c2cc3ccc2O)O[C@@H](CO)[C@@H](O)[C@@H]1O	350000 M⁻¹	0.125 µg/mL (≈ 0.0598 µM)	0.063 µg/mL (≈ 0.0302 µM)	0.125 µg/mL (≈ 0.0598 µM)	–	0.063 µg/mL (≈ 0.0302 µM)	0.125 µg/mL (≈ 0.0598 µM)	–	0.5 µg/mL (≈ 0.239 µM)
CC(=O)N[C@@H]1[C@H](O[C@@H]2c3ccc(c(Cl)c3)Oc3cc4cc(c3O[C@@H]3O[C@@H](CO)[C@@H](O)[C@H](O)[C@@H]3NC(=O)CCCCCCC(C)C)Oc3ccc(cc3Cl)C[C@H]3NC(=O)[C@H](N)c5ccc(O)c(c5)Oc5cc(O)cc(c5)[C@H](NC3=O)C(=O)N[C@H]4C(=O)N[C@H]3C(=O)N[C@@H]2C(=O)N[C@H](C(=O)NCCN(CCN)CCN)c2cc(O)cc(O[C@H]4O[C@H](CO)[C@@H](O)[C@@H](O)[C@@H]4O)c2-c2cc3ccc2O)O[C@@H](CO)[C@@H](O)[C@@H]1O	350000 M⁻¹	0.063 µg/mL (≈ 0.0314 µM)	0.063 µg/mL (≈ 0.0314 µM)	0.063 µg/mL (≈ 0.0314 µM)	0.04 mg/kg	0.063 µg/mL (≈ 0.0314 µM)	0.125 µg/mL (≈ 0.0623 µM)	58 mg/kg	0.125 µg/mL (≈ 0.0623 µM)
CC(=O)N[C@@H]1[C@H](O[C@@H]2c3ccc(c(Cl)c3)Oc3cc4cc(c3O[C@@H]3O[C@@H](CO)[C@@H](O)[C@H](O)[C@@H]3NC(=O)CCCCCCC(C)C)Oc3ccc(cc3Cl)C[C@H]3NC(=O)[C@H](N)c5ccc(O)c(c5)Oc5cc(O)cc(c5)[C@H](NC3=O)C(=O)N[C@H]4C(=O)N[C@H]3C(=O)N[C@@H]2C(=O)N[C@H](C(=O)NCCCNCCCCN)c2cc(O)cc(O[C@H]4O[C@H](CO)[C@@H](O)[C@@H](O)[C@@H]4O)c2-c2cc3ccc2O)O[C@@H](CO)[C@@H](O)[C@@H]1O	350000 M⁻¹	0.125 µg/mL (≈ 0.0623 µM)	0.063 µg/mL (≈ 0.0314 µM)	0.125 µg/mL (≈ 0.0623 µM)	0.05 mg/kg	0.063 µg/mL (≈ 0.0314 µM)	0.125 µg/mL (≈ 0.0623 µM)	81 mg/kg	0.125 µg/mL (≈ 0.0623 µM)
CC(=O)N[C@@H]1[C@H](O[C@@H]2c3ccc(c(Cl)c3)Oc3cc4cc(c3O[C@@H]3O[C@@H](CO)[C@@H](O)[C@H](O)[C@@H]3NC(=O)CCCCCCC(C)C)Oc3ccc(cc3Cl)C[C@H]3NC(=O)[C@H](N)c5ccc(O)c(c5)Oc5cc(O)cc(c5)[C@H](NC3=O)C(=O)N[C@H]4C(=O)N[C@H]3C(=O)N[C@@H]2C(=O)N[C@H](C(=O)O)c2cc(O)cc(O[C@H]4O[C@H](CO)[C@@H](O)[C@@H](O)[C@@H]4O)c2-c2cc3ccc2O)O[C@@H](CO)[C@@H](O)[C@@H]1O	–	0.125 µg/mL (≈ 0.0665 µM)	0.063 µg/mL (≈ 0.0335 µM)	0.063 µg/mL (≈ 0.0335 µM)	0.12 mg/kg	0.125 µg/mL (≈ 0.0665 µM)	0.125 µg/mL (≈ 0.0665 µM)	> 170 mg/kg	8 µg/mL (≈ 4.26 µM)
CC(=O)N[C@@H]1[C@H](O[C@@H]2c3ccc(c(Cl)c3)Oc3cc4cc(c3O[C@@H]3O[C@@H](CO)[C@@H](O)[C@H](O)[C@@H]3NC(=O)CCCCCCC(C)C)Oc3ccc(cc3Cl)C[C@H]3NC(=O)[C@H](N)c5ccc(O)c(c5)Oc5cc(O)cc(c5)[C@H](NC3=O)C(=O)N[C@H]4C(=O)N[C@H]3C(=O)N[C@@H]2C(=O)N[C@H](C(=O)NCCCNCCNCCCN)c2cc(O)cc(O[C@H]4O[C@H](CO)[C@@H](O)[C@@H](O)[C@@H]4O)c2-c2cc3ccc2O)O[C@@H](CO)[C@@H](O)[C@@H]1O	350000 M⁻¹	0.125 µg/mL (≈ 0.0614 µM)	0.063 µg/mL (≈ 0.0309 µM)	0.125 µg/mL (≈ 0.0614 µM)	–	0.125 µg/mL (≈ 0.0614 µM)	0.25 µg/mL (≈ 0.123 µM)	–	0.125 µg/mL (≈ 0.0614 µM)
CC(=O)N[C@@H]1[C@H](O[C@@H]2c3ccc(c(Cl)c3)Oc3cc4cc(c3O[C@@H]3O[C@@H](CO)[C@@H](O)[C@H](O)[C@@H]3NC(=O)CCCCCCC(C)C)Oc3ccc(cc3Cl)C[C@H]3NC(=O)[C@H](N)c5ccc(O)c(c5)Oc5cc(O)cc(c5)[C@H](NC3=O)C(=O)N[C@H]4C(=O)N[C@H]3C(=O)N[C@@H]2C(=O)N[C@H](C(=O)NCCNCCCNCCN)c2cc(O)cc(O[C@H]4O[C@H](CO)[C@@H](O)[C@@H](O)[C@@H]4O)c2-c2cc3ccc2O)O[C@@H](CO)[C@@H](O)[C@@H]1O	350000 M⁻¹	0.125 µg/mL (≈ 0.0618 µM)	0.063 µg/mL (≈ 0.0312 µM)	0.125 µg/mL (≈ 0.0618 µM)	–	0.063 µg/mL (≈ 0.0312 µM)	0.125 µg/mL (≈ 0.0618 µM)	–	0.125 µg/mL (≈ 0.0618 µM)
CC(=O)N[C@@H]1[C@H](O[C@@H]2c3ccc(c(Cl)c3)Oc3cc4cc(c3O[C@@H]3O[C@@H](CO)[C@@H](O)[C@H](O)[C@@H]3NC(=O)CCCCCCC(C)C)Oc3ccc(cc3Cl)C[C@H]3NC(=O)[C@H](N)c5ccc(O)c(c5)Oc5cc(O)cc(c5)[C@H](NC3=O)C(=O)N[C@H]4C(=O)N[C@H]3C(=O)N[C@@H]2C(=O)N[C@H](C(=O)N2CCNCCNCCNCCNCCNCC2)c2cc(O)cc(O[C@H]4O[C@H](CO)[C@@H](O)[C@@H](O)[C@@H]4O)c2-c2cc3ccc2O)O[C@@H](CO)[C@@H](O)[C@@H]1O	350000 M⁻¹	0.125 µg/mL (≈ 0.059 µM)	0.063 µg/mL (≈ 0.0297 µM)	0.063 µg/mL (≈ 0.0297 µM)	–	0.125 µg/mL (≈ 0.059 µM)	0.25 µg/mL (≈ 0.118 µM)	–	8 µg/mL (≈ 3.77 µM)
CC(=O)N[C@@H]1[C@H](O[C@@H]2c3ccc(c(Cl)c3)Oc3cc4cc(c3O[C@@H]3O[C@@H](CO)[C@@H](O)[C@H](O)[C@@H]3NC(=O)CCCCCCC(C)C)Oc3ccc(cc3Cl)C[C@H]3NC(=O)[C@H](N)c5ccc(O)c(c5)Oc5cc(O)cc(c5)[C@H](NC3=O)C(=O)N[C@H]4C(=O)N[C@H]3C(=O)N[C@@H]2C(=O)N[C@H](C(=O)NCCCN(CCCN)CCCN)c2cc(O)cc(O[C@H]4O[C@H](CO)[C@@H](O)[C@@H](O)[C@@H]4O)c2-c2cc3ccc2O)O[C@@H](CO)[C@@H](O)[C@@H]1O	350000 M⁻¹	0.125 µg/mL (≈ 0.061 µM)	0.063 µg/mL (≈ 0.0307 µM)	0.063 µg/mL (≈ 0.0307 µM)	–	0.125 µg/mL (≈ 0.061 µM)	0.125 µg/mL (≈ 0.061 µM)	–	2 µg/mL (≈ 0.976 µM)
CC(=O)N[C@@H]1[C@H](O[C@@H]2c3ccc(c(Cl)c3)Oc3cc4cc(c3O[C@@H]3O[C@@H](CO)[C@@H](O)[C@H](O)[C@@H]3NC(=O)CCCCCCC(C)C)Oc3ccc(cc3Cl)C[C@H]3NC(=O)[C@H](N)c5ccc(O)c(c5)Oc5cc(O)cc(c5)[C@H](NC3=O)C(=O)N[C@H]4C(=O)N[C@H]3C(=O)N[C@@H]2C(=O)N[C@H](C(=O)NCCCNCCCN)c2cc(O)cc(O[C@H]4O[C@H](CO)[C@@H](O)[C@@H](O)[C@@H]4O)c2-c2cc3ccc2O)O[C@@H](CO)[C@@H](O)[C@@H]1O	350000 M⁻¹	0.5 µg/mL (≈ 0.251 µM)	0.125 µg/mL (≈ 0.0627 µM)	0.125 µg/mL (≈ 0.0627 µM)	–	0.25 µg/mL (≈ 0.125 µM)	1 µg/mL (≈ 0.502 µM)	–	2 µg/mL (≈ 1 µM)
